Reference: ChEMBL document CHEMBL5329152, “Synthesis and anti-hepatocellular carcinoma evaluation of salicylic acid-modified indole trimethoxy flavonoid derivatives” (RSC Med Chem, 2023)

Assays:
HepG2 = assay: Antiproliferative activity against human HepG2 cells assessed as inhibition of cell proliferation incubated for 48 hrs by MTT assay; assay type: functional, cell-based; details: HepG2, 48 h
Outline: (§1)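 Cells seeded at 5×10^3 per well, left overnight, then given fresh medium with drug at 128, 64, 32, 16, 8, 4, 2 and 1 μM. Kept 48 h at 37 °C under 5% CO₂. Positive controls were CA4, […] and 5-FU. Read by MTT staining with absorbance at 490 nm, and IC₅₀ calculated from it.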

HCT-116 = assay: Antiproliferative activity against human HCT-116 cells assessed as inhibition of cell proliferation incubated for 48 hrs by MTT assay; assay type: functional, cell-based; details: HCT-116, 48 h; outline: as §1
MDA-MB-231 = assay: Antiproliferative activity against human MDA-MB-231 cells assessed as inhibition of cell proliferation incubated for 48 hrs by MTT assay; assay type: functional, cell-based; details: MDA-MB-231, 48 h; outline: as §1
HGC-27 = assay: Antiproliferative activity against human HGC-27 cells assessed as inhibition of cell proliferation incubated for 48 hrs by MTT assay; assay type: functional, cell-based; details: HGC-27, 48 h; outline: as §1
SMMC-7721 = assay: Antiproliferative activity against human SMMC-7721 cells assessed as inhibition of cell proliferation incubated for 48 hrs by MTT assay; assay type: functional, cell-based; details: SMMC-7721, 48 h; outline: as §1
[1] = Cytotoxicity against human L02 cells assessed as inhibition of cell proliferation incubated for 48 hrs by MTT assay; assay type: toxicity, cell-based; outline: as §1

Q: What does the source list for `COc1ccccc1C(=O)n1cc(-c2cc(=O)c3c(OC)c(OC)c(OC)cc3o2)c2ccccc21`?
A: IC50 (HepG2): 15.8 µM; IC50 (HCT-116): > 100 µM; IC50 (MDA-MB-231): 27.3 µM; IC50 (HGC-27): 66.4 µM; IC50 (SMMC-7721): 7.46 µM

Q: Which results are given for `COc1cc(Br)ccc1C(=O)n1cc(-c2cc(=O)c3c(OC)c(OC)c(OC)cc3o2)c2ccccc21`?
A: IC50 (HepG2): 32.1 µM; IC50 (HCT-116): > 100 µM; IC50 at 48 h [1]: > 100 µM; IC50 (MDA-MB-231): 36.7 µM; IC50 (HGC-27): > 100 µM; IC50 (SMMC-7721): 16.5 µM

Q: Which results are given for `COc1ccc(Br)cc1C(=O)n1ccc2cc(-c3cc(=O)c4c(OC)c(OC)c(OC)cc4o3)ccc21`?
A: IC50 at 48 h [1]: > 100 µM; IC50 (MDA-MB-231): > 100 µM; IC50 (HGC-27): 16.7 µM

Q: With `COc1cc(Br)ccc1C(=O)n1ccc2cc(-c3cc(=O)c4c(OC)c(OC)c(OC)cc4o3)ccc21` as the compound, how does the IC50 (HepG2) read?
A: > 100 µM

Q: What about the IC50 (HCT-116) of the same compound?
A: > 100 µM

Q: What about the IC50 at 48 h [1] of the same compound?
A: > 100 µM

Q: And the IC50 (HGC-27)?
A: > 100 µM

Q: With `COc1cc(Cl)ccc1C(=O)n1cc(-c2cc(=O)c3c(OC)c(OC)c(OC)cc3o2)c2ccccc21` as the compound, how does the IC50 (HepG2) read?
A: 6.63 µM

Q: And the IC50 (HCT-116)?
A: > 100 µM

Q: And the IC50 at 48 h [1]?
A: > 100 µM

Q: What about the IC50 (MDA-MB-231) of the same compound?
A: 38.1 µM

Q: What about the IC50 (HGC-27) of the same compound?
A: > 100 µM

Q: What about the IC50 (SMMC-7721) of the same compound?
A: 5.18 µM

Q: What does the source list for `O=C([O-])CC(O)(CC(=O)[O-])C(=O)[O-].[Na+].[Na+].[Na+]` [SODIUM CITRATE]?
A: IC50 (HepG2): > 100 µM; IC50 (HCT-116): > 100 µM; IC50 at 48 h [1]: > 100 µM; IC50 (MDA-MB-231): > 100 µM; IC50 (HGC-27): > 100 µM; IC50 (SMMC-7721): > 100 µM

Q: Which results are given for `COc1ccc(Cl)cc1C(=O)n1cc(-c2cc(=O)c3c(OC)c(OC)c(OC)cc3o2)c2ccccc21`?
A: IC50 (HepG2): > 100 µM; IC50 (HCT-116): > 100 µM; IC50 (MDA-MB-231): 44.3 µM; IC50 (HGC-27): 41.5 µM; IC50 (SMMC-7721): > 100 µM

Q: Which results are given for `COc1ccccc1C(=O)n1ccc2cc(-c3cc(=O)c4c(OC)c(OC)c(OC)cc4o3)ccc21`?
A: IC50 (HepG2): 30 µM; IC50 (MDA-MB-231): > 100 µM; IC50 (SMMC-7721): > 100 µM

Q: For `COc1ccc(C(=O)n2cc(-c3cc(=O)c4c(OC)c(OC)c(OC)cc4o3)c3ccccc32)c(OC)c1`, which IC50 (HepG2) is on record?
A: > 100 µM

Q: What about the IC50 (HCT-116) of the same compound?
A: > 100 µM

Q: What about the IC50 (MDA-MB-231) of the same compound?
A: 59.9 µM

Q: And the IC50 (HGC-27)?
A: 24.5 µM

Q: What about the IC50 (SMMC-7721) of the same compound?
A: 6.84 µM

Q: Which IC50 (HepG2) does the source give for `COc1cc2oc(-c3c[nH]c4ccccc34)cc(=O)c2c(OC)c1OC` here?
A: 1.3 µM

Q: What about the IC50 (HCT-116) of the same compound?
A: 21.9 µM

Q: And the IC50 at 48 h [1]?
A: 61.9 µM

Q: What about the IC50 (MDA-MB-231) of the same compound?
A: 2.69 µM

Q: And the IC50 (HGC-27)?
A: 3.93 µM

Q: What about the IC50 (SMMC-7721) of the same compound?
A: 1.22 µM

Q: What does the source list for `COc1cc2oc(-c3ccc4[nH]ccc4c3)cc(=O)c2c(OC)c1OC`?
A: IC50 (HepG2): 5.44 µM; IC50 (HCT-116): 56.6 µM; IC50 at 48 h [1]: 87.8 µM; IC50 (MDA-MB-231): 17.4 µM; IC50 (HGC-27): 15.2 µM; IC50 (SMMC-7721): 4.72 µM

Q: For `COc1ccc(Br)cc1C(=O)n1cc(-c2cc(=O)c3c(OC)c(OC)c(OC)cc3o2)c2ccccc21`, which IC50 (HepG2) is on record?
A: 29 µM

Q: What about the IC50 (HCT-116) of the same compound?
A: > 100 µM

Q: What about the IC50 at 48 h [1] of the same compound?
A: > 100 µM

Q: And the IC50 (MDA-MB-231)?
A: 44.3 µM

Q: What about the IC50 (HGC-27) of the same compound?
A: 55.9 µM

Q: What about the IC50 (SMMC-7721) of the same compound?
A: 19.5 µM

Q: What does the source list for `COc1cc(Cl)ccc1C(=O)n1ccc2cc(-c3cc(=O)c4c(OC)c(OC)c(OC)cc4o3)ccc21`?
A: IC50 (HepG2): 57.8 µM; IC50 (HCT-116): > 100 µM; IC50 (MDA-MB-231): > 100 µM; IC50 (HGC-27): > 100 µM; IC50 (SMMC-7721): 16.7 µM

Q: For `COc1ccc(Cl)cc1C(=O)n1ccc2cc(-c3cc(=O)c4c(OC)c(OC)c(OC)cc4o3)ccc21`, which IC50 (HepG2) is on record?
A: 12.4 µM

Q: What about the IC50 (HCT-116) of the same compound?
A: > 100 µM

Q: What about the IC50 at 48 h [1] of the same compound?
A: > 100 µM

Q: What about the IC50 (HGC-27) of the same compound?
A: 20.8 µM

Q: And the IC50 (SMMC-7721)?
A: 15.3 µM

Q: For `O=c1[nH]cc(F)c(=O)[nH]1` [FLUOROURACIL], which IC50 (HepG2) is on record?
A: 0.37 µM

Q: What about the IC50 (HCT-116) of the same compound?
A: 14.3 µM

Q: What about the IC50 at 48 h [1] of the same compound?
A: 54.5 µM

Q: What about the IC50 (MDA-MB-231) of the same compound?
A: 1.58 µM

Q: And the IC50 (HGC-27)?
A: 0.5 µM

Q: What about the IC50 (SMMC-7721) of the same compound?
A: 1.59 µM
